{"data": "Experimental data pooled from the literature", "USP51": "Ubiquitin carboxyl-terminal hydrolase 51 (USP51, Homo sapiens, UniProt Q70EK9)", "CASP3": "Caspase-3 (CASP3, Homo sapiens, UniProt P42574)", "PDE10A": "cAMP and cAMP-inhibited cGMP 3',5'-cyclic phosphodiesterase 10A (PDE10A, Homo sapiens, UniProt Q9Y233)"}
{"SMILES": "CC1=C2[C@H]3OC(=O)[C@@H](C)[C@@H]3CC[C@@]2(C)C=CC1=O", "target": "USP51", "observed": "enzyme activity", "mode": "inhibitor", "concentration": "5 µM", "inhibition": "28%"}
{"SMILES": "CC(=O)N[C@@H](CC(=O)O)C(=O)N[C@@H](CC(N)=O)C(=O)N[C@@H](CC(C)C)C(=O)N[C@H](C=O)CC(=O)O", "target": "CASP3", "observed": "enzyme activity", "mode": "inhibitor", "concentration": "0.1 µM", "inhibition": "80%"}
{"SMILES": "COc1cccc2c1cc([N+](=O)[O-])c1c(C(=O)O)cc3c(c12)OCO3", "target": "USP51", "observed": "enzyme activity", "mode": "inhibitor", "concentration": "5 µM", "inhibition": "36%"}
{"SMILES": "N=C(N)c1ccc2cc(OC(=O)c3ccc(N=C(N)N)cc3)ccc2c1", "target": "CASP3", "observed": "enzyme activity", "mode": "inhibitor", "concentration": "10 µM", "inhibition": "0%"}
{"SMILES": "c1ccc(C(NCCNC(c2ccccc2)c2ccccc2)c2ccccc2)cc1", "target": "PDE10A", "observed": "enzyme activity", "mode": "inhibitor", "concentration": "10 µM", "inhibition": "0%"}
{"SMILES": "O=c1cccc2n1C[C@@H]1CNC[C@H]2C1", "target": "USP51", "observed": "enzyme activity", "mode": "inhibitor", "concentration": "5 µM", "inhibition": "0%"}
{"SMILES": "C#Cc1n[nH]c2c(-c3cn([C@@H](C)c4ccccn4)c(=O)[nH]c3=O)cc(F)cc12", "target": "AP2-associated protein kinase 1 (AAK1, Homo sapiens, UniProt Q2M2I8)", "observed": "enzyme activity", "mode": "inhibitor", "concentration": "0.1 µM", "inhibition": "4.6%"}
{"SMILES": "CC[C@H]1[C@@H]2C[C@H]3[C@@H]4N(C)c5ccccc5[C@]45C[C@@H]([C@H]2[C@H]5O)N3[C@@H]1O", "target": "USP51", "observed": "enzyme activity", "mode": "inhibitor", "concentration": "5 µM", "inhibition": "26%"}
{"SMILES": "Cc1ncc(C)n2nc(/C=C/c3nc(N4CCCC4)cc(N4CCOCC4)n3)nc12", "target": "Prostaglandin F2-alpha receptor (PTGFR, Homo sapiens, UniProt P43088)", "observed": "ligand displacement", "concentration": "10 µM", "inhibition": "-9%"}
{"SMILES": "C[C@H](C(=O)N[C@H]1COc2ccccc2[C@@H]1S(C)(=O)=O)c1ccc(F)cc1", "target": "PDE10A", "observed": "enzyme activity", "mode": "inhibitor", "concentration": "10 µM", "inhibition": "-4%"}
{"SMILES": "Cn1cc(-c2cccc(N3CCc4c(sc5c4CC(C)(C)C5)C3=O)c2CO)cc(Nc2ccncn2)c1=O", "target": "Calcium/calmodulin-dependent protein kinase type IV (CAMK4, Homo sapiens, UniProt Q16566)", "observed": "enzyme activity", "mode": "inhibitor", "concentration": "1 µM", "inhibition": "-5%"}
{"SMILES": "C[C@@H]1CC[C@H]2[C@@H](C)C(=O)O[C@@H]3O[C@@]4(C)CC[C@@H]1[C@]32OO4", "target": "USP51", "observed": "enzyme activity", "mode": "inhibitor", "concentration": "5 µM", "inhibition": "17%"}
{"SMILES": "COCc1c(-c2cc3cc(C)cc(OC)c3s2)c2c(N)ncnn2c1CN1CCNC(=O)C1", "target": "Growth hormone secretagogue receptor type 1 (GHSR, Homo sapiens, UniProt Q92847)", "observed": "ligand displacement", "method": "radioligand", "concentration": "10 µM", "inhibition": "11%"}
{"SMILES": "O=C(Nc1cccnn1)N1CCN([C@@H]2CCOc3cc(C(F)(F)F)ccc32)CC1", "target": "Melanin-concentrating hormone receptor 1 (MCHR1, Homo sapiens, UniProt Q99705)", "observed": "cell-free assay", "concentration": "20 µM", "inhibition": "-13%"}
{"SMILES": "C#Cc1n[nH]c2c(-c3cn([C@@H](C)c4ccccc4)c(=O)[nH]c3=O)cc(F)cc12", "target": "DNA-dependent protein kinase catalytic subunit (PRKDC, Homo sapiens, UniProt P78527)", "observed": "enzyme activity", "mode": "inhibitor", "concentration": "0.1 µM", "inhibition": "-1.6%"}
